Holding throughout (type): functional
Test [1] has as its system Podosphaera fuliginea. As to the kind of experiment: Antifungal activity against Podosphaera fuliginea assessed as fungicidal activity at 200 mg/L (beneficial crop - cucumber). The method in brief:
(§1)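 In vivo preventive test on cucumber as host plant.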

The subject of another test is Botrytis cinerea. As to the kind of experiment: Antifungal activity against Botryotinia fuckeliana assessed as fungicidal activity at 200 mg/L (beneficial crop - cucumber). The method in brief:
as §1

Test [2] relates to Pseudoperonospora cubensis. Nature of the test: Antifungal activity against Pseudoperonospora cubensis assessed as fungicidal activity at 200 mg/L (beneficial crop - cucumber). The method in brief: as §1
A further test has as its system Rhizoctonia solani. As to the kind of experiment: Antifungal activity against Rhizoctonia solani assessed as fungicidal activity at 200 mg/L (beneficial crop - cucumber). The procedure, abridged:
as §1

Test [3] relates to Pseudoperonospora cubensis. Nature of the test: Antifungal activity against Pseudoperonospora cubensis in cucumber plants under greenhouse conditions assessed as fungicidal activity by in vivo assay. The procedure, abridged:
as §1

Test [4] deals with Podosphaera fuliginea. Nature of the test: Antifungal activity against Podosphaera fuliginea in cucumber plants under greenhouse conditions assessed as fungicidal activity by in vivo assay. The procedure, abridged:
as §1

In brackets after ≈: the same amount, converted by molar mass.

Regarding `CO/C=C(/C(=O)OC)c1ccccc1COc1cccc(C(=O)/C=C/c2ccccc2Cl)c1`, the inhibition (in general, the share of the control response that was lost under treatment) at 200 µg/mL is 94% in the test on Podosphaera fuliginea [1], 0% in the test on Botrytis cinerea, 98% in test [2] and 0% in the test with Rhizoctonia solani. The concentration for an effect of 90% (EC90) (in general, the concentration needed for an effect of 90%) in test [3] turned out to be 118.52 µg/mL (≈ 256 µM).
As for `CO/C=C(/C(=O)OC)c1ccccc1COc1cccc(C(=O)/C=C/c2cccc(Br)c2)c1`, the inhibition at 200 µg/mL with Podosphaera fuliginea [1] is 99%; in the test on Botrytis cinerea, 0%; in test [2], 99%; with Rhizoctonia solani, 0%. Further, the EC90 in test [3] was 113.64 µg/mL (≈ 224 µM).
Take `CO/C=C(/C(=O)OC)c1ccccc1COc1ccc(C(=O)/C=C/c2ccc3c(c2)OCO3)cc1`: the inhibition at 200 µg/mL (in the test on Podosphaera fuliginea [1]; in the test on Botrytis cinerea; in test [2]; in the test with Rhizoctonia solani) was 0% in each case.
As to `CO/C=C(/C(=O)OC)c1ccccc1COc1ccc(C(=O)/C=C/c2c(F)cccc2Cl)cc1`, the inhibition at 200 µg/mL in the test with Podosphaera fuliginea [1] was determined as 0%; in the test on Botrytis cinerea it was 0%; in test [2], 67%; in the test with Rhizoctonia solani, 0%.
On to `CO/C=C(/C(=O)OC)c1ccccc1COc1ccc(Cl)cc1C(=O)/C=C/c1ccccc1`, for which the inhibition at 200 µg/mL (in the test on Podosphaera fuliginea [1]; in the test on Botrytis cinerea; in test [2]; in the test on Rhizoctonia solani) was 0% throughout.
Take `CO/C=C(/C(=O)OC)c1ccccc1COc1ccc(C(=O)/C=C/c2ccc(OC)c(OC)c2)cc1`: the inhibition at 200 µg/mL with Podosphaera fuliginea [1] was 0%; in the test on Botrytis cinerea, 0%; in test [2] it was 11%; in the test on Rhizoctonia solani, 0%.
`CO/C=C(/C(=O)OC)c1ccccc1COc1ccc(C(=O)/C=C/c2ccc(C)c(C)c2)cc1`: the inhibition at 200 µg/mL was determined as 30% in the test on Podosphaera fuliginea [1], 0% in the test on Botrytis cinerea, 67% in test [2] and 0% in the test with Rhizoctonia solani.
As to `CO/C=C(/C(=O)OC)c1ccccc1COc1cccc(C(=O)/C=C/c2ccc(Cl)c(Cl)c2)c1`, the inhibition at 200 µg/mL (in the test with Podosphaera fuliginea [1]; with Botrytis cinerea; in test [2]; in the test on Rhizoctonia solani) was 0% each time.
With `CO/C=C(/C(=O)OC)c1ccccc1COc1cccc(C(=O)/C=C/c2ccc(C)cc2)c1`, the inhibition at 200 µg/mL in the test with Podosphaera fuliginea [1] was found to be 97%; in the test on Botrytis cinerea, 0%; in test [2] it was 100%; in the test on Rhizoctonia solani it was 0%.
With `CO/C=C(/C(=O)OC)c1ccccc1COc1cccc(C(=O)/C=C/c2ccccc2Br)c1`, the inhibition at 200 µg/mL in the test on Podosphaera fuliginea [1] came out at 59%; with Botrytis cinerea, 0%; in test [2], 100%; in the test with Rhizoctonia solani it was 31%.
For `CO/C=C(/C(=O)OC)c1ccccc1COc1ccc(C(=O)/C=C/c2ccc(C(C)(C)C)cc2)cc1`, the inhibition at 200 µg/mL is 67% with Podosphaera fuliginea [1], 0% with Botrytis cinerea, 22% in test [2] and 0% with Rhizoctonia solani.
In the case of `CO/C=C(/C(=O)OC)c1ccccc1COc1cccc(C(=O)/C=C/c2cccs2)c1`, the inhibition at 200 µg/mL in the test with Podosphaera fuliginea [1] came out at 0%; in the test with Botrytis cinerea, 24%; in test [2] it was 0%; with Rhizoctonia solani, 0%.
As to `CO/C=C(/C(=O)OC)c1ccccc1COc1ccccc1C(=O)/C=C/c1ccc(OC)c(OC)c1`, the inhibition at 200 µg/mL (with Podosphaera fuliginea [1]; in the test on Botrytis cinerea; in test [2]; in the test with Rhizoctonia solani) was 0% each time.
For `CO/C=C(/C(=O)OC)c1ccccc1COc1cccc(C(=O)/C=C/c2ccc(F)cc2)c1`, the inhibition at 200 µg/mL in the test on Podosphaera fuliginea [1] worked out at 31%; in the test with Botrytis cinerea it was 0%; in test [2] it was 97%; in the test with Rhizoctonia solani, 0%.
As for `CO/C=C(/C(=O)OC)c1ccccc1COc1ccc(C(=O)/C=C/c2cccc(Br)c2)cc1`, the inhibition at 200 µg/mL in the test with Podosphaera fuliginea [1] came out at 0%; in the test on Botrytis cinerea, 0%; in test [2] it was 56%; with Rhizoctonia solani it was 0%.
For `CO/C=C(/C(=O)OC)c1ccccc1COc1cccc(C(=O)/C=C/c2ccc(C)c(C)c2)c1`, the inhibition at 200 µg/mL in the test with Podosphaera fuliginea [1] was 92%; in the test on Botrytis cinerea, 0%; in test [2], 100%; with Rhizoctonia solani, 0%. In the test on Podosphaera fuliginea [4], the EC90 was determined as 139.47 µg/mL (≈ 305 µM).
Turning to `CO/C=C(/C(=O)OC)c1ccccc1COc1cccc(C(=O)/C=C/c2ccc(Cl)cc2)c1`, the inhibition at 200 µg/mL with Podosphaera fuliginea [1] worked out at 96%; with Botrytis cinerea, 0%; in test [2], 100%; in the test on Rhizoctonia solani, 0%.
Regarding `CCOc1ccc(/C=C/C(=O)c2cccc(OCc3ccccc3/C(=C\OC)C(=O)OC)c2)cc1`, the inhibition at 200 µg/mL in the test on Podosphaera fuliginea [1] was found to be 0%; in the test on Botrytis cinerea, 0%; in test [2], 33%; in the test with Rhizoctonia solani, 0%.
Consider `CO/C=C(/C(=O)OC)c1ccccc1COc1ccccc1C(=O)/C=C/c1ccc(Cl)cc1`, for which the inhibition at 200 µg/mL (with Podosphaera fuliginea [1]; with Botrytis cinerea; in test [2]; with Rhizoctonia solani) was 0% throughout.
As for `CO/C=C(/C(=O)OC)c1ccccc1COc1cccc(C(=O)/C=C/c2cccc(Cl)c2)c1`, the inhibition at 200 µg/mL turned out to be 30% in the test on Podosphaera fuliginea [1], 0% in the test with Botrytis cinerea, 33% in test [2] and 0% in the test on Rhizoctonia solani.
In the case of `CO/C=C(/C(=O)OC)c1ccccc1COc1ccc(Cl)cc1C(=O)/C=C/c1ccc(Cl)cc1`, the inhibition at 200 µg/mL in the test with Podosphaera fuliginea [1] came out at 86%; in the test on Botrytis cinerea it was 21%; in test [2], 0%; in the test on Rhizoctonia solani, 0%.
Regarding `CO/C=C(/C(=O)OC)c1ccccc1COc1ccc(C(=O)/C=C/c2ccc(Br)cc2)cc1`, the inhibition at 200 µg/mL in the test with Podosphaera fuliginea [1] came to 0%; in the test with Botrytis cinerea, 0%; in test [2], 56%; in the test on Rhizoctonia solani it was 0%.
On to `CO/C=C(/C(=O)OC)c1ccccc1COc1ccc(C(=O)/C=C/c2ccccc2)cc1`, for which the inhibition at 200 µg/mL (in the test on Podosphaera fuliginea [1]; in the test with Botrytis cinerea; in test [2]; in the test on Rhizoctonia solani) was 0% in each case.
As for `CO/N=C(/C(=O)OC)c1ccccc1COc1ccccc1C` [KRESOXIM-METHYL], the inhibition at 200 µg/mL (in the test on Podosphaera fuliginea [1]; in test [2]) was 100% each time. The EC90 with Podosphaera fuliginea [4] is 7.3 µg/mL (≈ 23.3 µM); in test [3] it was 154.92 µg/mL (≈ 494 µM).
With `CO/C=C(/C(=O)OC)c1ccccc1COc1cccc(C(=O)/C=C/c2ccc3c(c2)OCO3)c1`, the inhibition at 200 µg/mL was determined as 0% in the test with Podosphaera fuliginea [1], 0% in the test on Botrytis cinerea, 0% in test [2] and 29% with Rhizoctonia solani.

Values taken from ChEMBL document CHEMBL3045438, “Synthesis and fungicidal evaluation of novel chalcone-based strobilurin analogues” (2007).
